According to ChEMBL document CHEMBL5380827, “Structure-Based Design of Y-Shaped Covalent TEAD Inhibitors” (J Med Chem, 2023):

Columns and labels:
[1] = Inhibition of N-terminal His6-tagged human recombinant TEAD4 (209 to 427 residues)/ recombinant YBD (unknown origin) incubated for 5 hrs by TR-FRET assay
Procedure, shortened: (§1)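 His-tagged TEAD YAP-binding domain protein (100 nM), expressed in Rosetta(DE3) pLysS and purified by cobalt resin then gel filtration. Protein preincubated with inhibitor for 5 h in 50 mM HEPES pH 7.5, 200 mM NaCl, 0.1% Pluronic F-68. Then 800 nM tracer WZJ-10 and anti-6His Tb cryptate (50 ng/mL final) added; TR-FRET read at 490/520 nm. Mean ± SEM of two experiments, each in biological triplicate.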

[2] = Inhibition of N-terminal His6-tagged human recombinant TEAD3 (216 to 434 residues)/ recombinant YBD (unknown origin) incubated for 5 hrs by TR-FRET assay; procedure, shortened: as §1
[3] = Inhibition of N-terminal GST/His6-tagged human recombinant TEAD1 (209 to 424 residues)/YBD (unknown origin) incubated for 5 hrs by TR-FRET assay; procedure, shortened: as §1
[4] = Inhibition of TEAD transcriptional activity in human NCI-H226 cells assessed as luciferase activity measured for 3 days by reporter gene assay; assay type: cell-based; conditions: NCI-H226, 72 h
Procedure, shortened: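 NCI-H226 cells transduced with a pan-TEAD response element luciferase reporter lentivirus (8 μg/mL polybrene) and puromycin-selected. Seeded at 1000 cells per well in 384-well plates and treated with inhibitor for 3 days. Luciferase read with One-Glo and normalized to CellTiter-Glo viability.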

[5] = Inhibition of N-terminal His6-tagged human recombinant TEAD2 (217 to 447 residues)/ recombinant YBD (unknown origin) incubated for 5 hrs by TR-FRET assay; procedure, shortened: as §1
NCI-H226 = experiment: Antiproliferative activity against human NCI-H226 cells assessed as reduction in cell viability measured for 5 days by celliter-glo assay; assay type: functional, cell-based; conditions: NCI-H226, 120 h
Procedure, shortened: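 NCI-H226 mesothelioma cells grown in RPMI1640 with 10% FBS and 1% penicillin/streptomycin, seeded at 100 cells per well in 384-well plates. Inhibitor added by digital dispenser, 5-day incubation. CellTiter-Glo luminescence read after 20 min, normalized to DMSO-treated samples. Mean ± SD of n = 3 biological independent samples.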

[6] = Antiproliferative activity against human 94T778 cells assessed as reduction in cell viability measured for 5 days by celliter-glo assay; assay type: functional, cell-based; conditions: 94T778, 120 h
Procedure, shortened: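 94T778 well-differentiated liposarcoma cells grown in RPMI1640 with 10% FBS and 1% penicillin/streptomycin. Treated with inhibitor for 5 days and viability read as CellTiter-Glo luminescence. Mean ± SD of n = 3 biological independent samples.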

Row | IC50 [1] [nM] | IC50 [2] [nM] | IC50 [3] [nM] | IC50 [4] [nM] | IC50 [5] [nM] | IC50 (NCI-H226) [nM] | SMILES | IC50 [6] [nM]
1 | 4430 | 215 | 100 | 1720 | 604 | – | C=CC(=O)N1C[C@@H](n2cc(-c3cccnc3)nn2)[C@H](OCc2cc(C(F)(F)F)ccc2Cl)C1 (racemic) | –
2 | 2480 | 144 | 207 | 670 | 230 | – | C=CC(=O)N1C[C@@H](n2cc(-c3cccnc3)nn2)[C@H](OCc2ccc(C(F)(F)F)cn2)C1 (racemic) | –
3 | > 10000 | 834 | 391 | 2210 | 911 | – | C=CC(=O)N1C[C@@H](n2cc(-c3cccnc3)nn2)[C@H](OCc2ccc(C(F)(F)F)nc2)C1 (racemic) | –
4 | > 10000 | 47 | 44 | 229 | 459 | – | CC#CC(=O)N1C[C@@H](n2cc(-c3cccnc3)nn2)[C@H](OCc2ccc(C(F)(F)F)cc2)C1 | –
5 | 111 | 36 | 56 | 131 | 178 | 368 | C=CC(=O)N1C[C@@H](n2cccn2)[C@H](OCc2ccc(C(F)(F)F)cc2)C1 (racemic) | 258
6 | 83 | 51 | 51 | 153 | 305 | – | C=CC(=O)N1C[C@@H](OCc2ccc(C(F)(F)F)cc2)[C@H](c2ccc(S(C)(=O)=O)cc2)C1 (racemic) | –
7 | 236 | 429 | 80 | 522 | 578 | – | C=CC(=O)N1CCN(c2ncccn2)CC(OCc2ccc(C(F)(F)F)cc2)C1 (racemic) | –
8 | 406 | 20 | 31 | 153 | 79 | – | C=CC(=O)N1C[C@@H](n2ccnn2)[C@H](OCc2ccc(C(F)(F)F)cc2)C1 (racemic) | –
9 | 21 | 26 | 30 | 16 | 17 | 28 | C=CC(=O)N1C[C@@H](Nc2ncc(F)cn2)[C@H](OCc2ccc(C(F)(F)F)cc2)C1 (racemic) | 114
10 | 98 | 50 | 42 | 90 | 103 | 150 | C=CC(=O)N1C[C@@H](n2ncccc2=O)[C@H](OCc2ccc(C(F)(F)F)cc2)C1 (racemic) | 214
11 | > 10000 | 1640 | 1030 | 1710 | > 10000 | – | CN(C)C/C=C/C(=O)N1C[C@@H](n2cc(-c3cccnc3)nn2)[C@H](OCc2ccc(C(F)(F)F)cc2)C1 | –
12 | 35 | 19 | 31 | – | 40 | – | Cc1cccc([C@H](C)NC(=O)c2ccc3c(-c4ccc(C(F)(F)F)cc4)cccc3c2)n1 | –
13 | 604 | 38 | 118 | 1380 | 26 | – | C=CC(=O)N1C[C@@H](n2cc(-c3cccnc3)nn2)[C@H](OCC23CC4CC(CC(C4)C2)C3)C1 (mixture of isomers) | –
14 | > 10000 | 19 | 42 | 2740 | 19 | – | C=C(C(=O)N1C[C@@H](n2cc(-c3cccnc3)nn2)[C@H](OCc2ccc(C(F)(F)F)cc2)C1)C(F)(F)F | –
15 | 467 | 31 | 29 | 86 | 197 | 131 | C=C(F)C(=O)N1C[C@@H](n2cc(-c3cccnc3)nn2)[C@H](OCc2ccc(C(F)(F)F)cc2)C1 | 173
16 | 685 | 68 | 264 | 467 | 50 | – | C=CC(=O)N1C[C@@H](n2cc(-c3cccnc3)nn2)[C@H](OCC2CCC(F)(F)CC2)C1 (racemic) | –
17 | > 10000 | 426 | 425 | 985 | 230 | – | C=CC(=O)N1C[C@@H](n2cc(-c3cccnc3)nn2)[C@H](OCc2cc(Cl)cc(C(F)(F)F)c2)C1 (racemic) | –
18 | 718 | 51 | 40 | 206 | 103 | – | C=CC(=O)N1C[C@@H](n2cc(-c3ccncn3)nn2)[C@H](OCc2ccc(C(F)(F)F)cc2)C1 (racemic) | –
19 | 71 | 32 | 47 | 17 | 275 | 24 | C=C(F)C(=O)N1C[C@@H](Nc2ncccn2)[C@H](OCc2ccc(C(F)(F)F)cc2)C1 | 40
20 | 427 | 121 | 56 | 171 | 1240 | 246 | C=CC(=O)N1CC[C@@H](OCc2ccc(C(F)(F)F)cc2)[C@H](Nc2ncc(F)cn2)C1 (racemic) | 1020
21 | 62 | 48 | 33 | 58 | 192 | 186 | C=CC(=O)N1C[C@@H](Cc2ccccn2)[C@H](OCc2ccc(C(F)(F)F)cc2)C1 (racemic) | 612
22 | 25 | 26 | 37 | 106 | 49 | 63 | C=CC(=O)N1C[C@@H](n2cc(-c3cccnc3)nn2)[C@H](OCc2ccc(C(F)(F)F)cc2)C1 (racemic) | 173
23 | 25 | 30 | 29 | 14 | 9 | 16 | C=CC(=O)N1C[C@@H](Nc2ncccn2)[C@H](OCc2ccc(C(F)(F)F)cc2)C1 (racemic) | 34
